Sampled rows, rich in hits. Any-hit rate of the full collection: about 0.77%.
hIAP activ – human IAP activation | purified human IAP, CDP-Star luminescence, 30 min; hits give high values; 1 = vehicle-only enzyme, 0 = enzyme-free background | activation factor at 10 µM | 0.16% of 330,000 active | AID 2524;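 active means activation factor of the enzyme at least 2-fold when tested at 20 µM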
Target sequence (P09923 whole entry, looked up): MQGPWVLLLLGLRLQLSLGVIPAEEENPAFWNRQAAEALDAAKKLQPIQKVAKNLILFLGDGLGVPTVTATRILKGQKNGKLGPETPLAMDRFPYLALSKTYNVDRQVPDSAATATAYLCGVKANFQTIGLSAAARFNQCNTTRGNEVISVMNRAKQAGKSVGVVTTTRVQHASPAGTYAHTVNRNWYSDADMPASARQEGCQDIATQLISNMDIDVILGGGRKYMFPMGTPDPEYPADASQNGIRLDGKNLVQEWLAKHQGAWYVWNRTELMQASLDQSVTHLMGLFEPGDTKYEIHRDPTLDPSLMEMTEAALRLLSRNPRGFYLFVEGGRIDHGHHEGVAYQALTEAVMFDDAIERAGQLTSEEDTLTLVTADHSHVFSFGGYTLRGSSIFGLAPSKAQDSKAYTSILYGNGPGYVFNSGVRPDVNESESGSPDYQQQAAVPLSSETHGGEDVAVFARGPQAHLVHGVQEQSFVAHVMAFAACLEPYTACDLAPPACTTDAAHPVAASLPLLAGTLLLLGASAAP
mIAP inh – blocks mouse intestinal alkaline phosphatase; purified mouse IAP, CDP-Star luminescence, 30 min; AID 2806; 0.2% of 330,000 active; inhibition, % at 10 µM;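 active means inhibition of at least 40% at 10 µM in the primary screen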
bIAP inhibitor – blocks bovine intestinal alkaline phosphatase activity | purified bovine IAP, CDP-star luminescence, 30 min | inhibition, % at 20 µM | 190,000 tested, under 10 active | AID 1019;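 active means over 50% inhibition of intestinal alkaline phosphatase at 20 µM in the single-dose screen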
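System: purified bovine intestinal alkaline phosphatase (IAP) enzyme; Input: IAP diluted 1/65,000,000 in the well; Measured by: CDP-star luminescence signal; Compound dosing: 20 µM single dose; Incubation: 30 min reaction at room temperature.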
mIAP act – increases mouse intestinal alkaline phosphatase activity; muIAP, CDP-Star luminescence, 30 min; hits give high values; 1 = vehicle-only enzyme signal, 0 = enzyme-free wells; activation factor at 10 µM; 0.24% of 330,000 active; AID 2805;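 active means activation factor of at least 2 at 20 µM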
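System: mouse IAP enzyme. Reagent: CDP-Star chemiluminescent phosphatase substrate. Benchmarks: DMSO wells, no-enzyme wells. Times: 30 min enzyme-substrate-compound incubation at room temperature. Detection: luminescence from enzymatic CDP-Star hydrolysis. Doses: test compounds delivered from DMSO solution.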
bIAP act – increases bovine intestinal alkaline phosphatase activity. purified bovine IAP, CDP-star luminescence, 30 min; hits give high values; fold of DMSO-control signal, blank-subtracted. activation factor at 20 µM. 0.17% of 200,000 active;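 active means activation factor of 2 or more at 20 µM, a signal rise over negative controls twice the positive control's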
hIAP block – human IAP inhibition. 0.12% of 330,000 active. inhibition, % at 10 µM. purified IAP, CDP-Star luminescence, 30 min;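 active means inhibition reaching a set limit with compound at 10 µM in the primary screen, cut at about 35% in these data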
Each line names hits and unclear results; the compound was inactive in the other large screens.

Cc1ccc(S(=O)(=O)/N=C2/NC(=O)/C(=C/c3ccc(Br)o3)S2)cc1	none
O=C(N/N=C/C=C/c1ccccc1)c1n[nH]c2c1CCC2	hIAP activ 2.1
CCCCCCC(C)NC(=S)Nc1cc(S(=O)(=O)N(C)C)ccc1C (configuration not stated)	mIAP act 4.8
Cc1cccc(C)c1NC(=O)NC1CC2CCC(C1)N2Cc1cccs1 (configuration not stated)	none
CCN1/C(=C/C=C/c2oc3ccc4ccccc4c3[n+]2CC)Oc2ccc3ccccc3c21	mIAP inh 47.2, hIAP block 43.6
O=c1[nH]c2cc(Cl)c([N+](=O)[O-])nc2[nH]1	mIAP inh 53.5
COc1ccc(NC(=O)Nc2ccc3c(c2)C(=O)N([C@H](C)CO)C[C@H](C)[C@@H](CN(C)C(=O)Nc2ccc(C(F)(F)F)cc2)O3)cc1	mIAP act 2.1 (no result: bIAP inhibitor, bIAP act)
Cc1onc(-c2ccccc2)c1C(=O)Nc1ccc(OC(C)C)cc1	none
O=C(NCCCc1ccccc1)C1CC1	none (no result: bIAP inhibitor, bIAP act)
O=C(Nc1cccc(Cl)c1)NC1CCN(C2CCCCC2)C1 (configuration not stated)	mIAP act 2.3 (no result: bIAP inhibitor, bIAP act)
C#CCOCCOCCOCCNc1nc(N2CCN(C(=O)CCCCCCCCCCNC(=O)[C@H](CO)n3cc(CCCCCN)nn3)CC2)nc(N2CCN(C(=O)CCCCCCCCCCNC(=O)[C@H](CCCN=C(N)N)n3cc(C[C@@H](C)CC)nn3)CC2)n1	none (no result: bIAP inhibitor, bIAP act)
COC(=O)c1ccc(NC(=S)NC2CC3CCC2C3)cc1 (configuration not stated)	mIAP act 3
Cc1ccc(NC(=O)NCCN2CCCCC2)cc1C	none (no result: bIAP inhibitor, bIAP act)
CCCN1C2CCCC1CC(NC(=S)Nc1cccc(C)c1C)C2 (configuration not stated)	none (no result: bIAP inhibitor, bIAP act)
CC(Cc1cccs1)NC(=O)Nc1ccc(F)cc1 (configuration not stated)	none
Cc1cccc(NC(=S)NC2CC3CCCC(C2)N3Cc2cccs2)c1C (configuration not stated)	mIAP act 2.31
COc1ccc(NC(=O)CCC(=O)Nc2nnc(C3CCCCC3)s2)c(OC)c1	none (no result: bIAP inhibitor, bIAP act)
O=C(CSc1nnc(CCc2nc3ccccc3[nH]2)n1-c1ccccc1)NCc1ccco1	bIAP act 2.5
CCCn1c(C(O)c2ccc(C)cc2)nc2ccccc21 (configuration not stated)	none (no result: bIAP inhibitor, bIAP act)
CCOC(=O)C(Cc1c[nH]c2ccccc12)NC(=O)c1ccccc1Br (configuration not stated)	none (no result: bIAP inhibitor, bIAP act)
COc1ccc(C(C(=O)NC2CCCC2)N(Cc2ccc(F)cc2)C(=O)c2ccn[nH]2)cc1OC (configuration not stated)	bIAP act 2.1
CCOC(=O)c1ccc(NC(=S)NCc2ccc(F)cc2)cc1	mIAP act 2.31 (no result: bIAP inhibitor, bIAP act)
Cc1onc(-c2ccccc2)c1NC(=O)Nc1ccc(OC(F)F)cc1	mIAP act 2 (no result: bIAP inhibitor, bIAP act)
Cc1cc(C)cc(NC(=O)Nc2ccc(N3CCCCC3)cc2)c1	mIAP act 2 (no result: bIAP inhibitor, bIAP act)
CCOC(=O)/C(C#N)=C/C=C1\C=Cc2ccccc2N1CC	mIAP inh 44
Cc1csc2c(N3CCN(C(=O)NC(C)(C)C)CC3)ncnc12	none (no result: bIAP inhibitor, bIAP act)
Cc1ccc2nc(NCc3ccccc3)[nH]c2c1	bIAP act 2.8 (no result: hIAP activ, mIAP inh, mIAP act, hIAP block)
CCCCCOc1ccc(CSCCNC(=S)Nc2ccccc2)cc1	mIAP act 2.5
CC(C)C1Cc2c(C#N)c(N)sc(=S)c2CO1 (configuration not stated)	mIAP inh 40.1
CSc1ccc(CCNC(=O)c2cc(-c3ccccc3)c(N3CCOCC3)s2)cc1	mIAP act 2.4 (no result: bIAP inhibitor, bIAP act)
O=C(Nc1ccccc1)Nc1nc(-c2ccc(F)c(F)c2)cs1	mIAP act 2.47 (no result: bIAP inhibitor, bIAP act)
COc1ccc(N(C(=O)c2ccn[nH]2)C(C(=O)NC(C)(C)C)c2ccc(F)cc2)cc1 (configuration not stated)	bIAP act 3
CCc1ccc(-c2nc(CN3CCC(C(=O)NCCc4ccc(OC)c(OC)c4)CC3)c(C)o2)cc1	bIAP act 2.1
CC(=O)c1c(C)oc2ccc(NS(=O)(=O)c3ccc(O)c(C(=O)O)c3)cc12	none
CC(C)c1ccc(NC(=S)NC2CCCCCC2)cc1	mIAP act 3.2
COc1ccc(NC(=O)Nc2cccc3c2O[C@@H](CN(C)CC2CCCCC2)[C@@H](C)CN([C@H](C)CO)C3=O)cc1	none (no result: bIAP inhibitor, bIAP act)
Cc1cc(C)nc(/N=C(\N)Nc2ccc(-c3ccccc3)cc2)n1	bIAP act 3.7
CSc1ccccc1NC(=O)Nc1ccc(F)c(Cl)c1	mIAP act 2.3
CC1CCCCN1C(=O)CSc1nnc(Cc2ccccc2)n1C (configuration not stated)	bIAP act 2.1
CC(C)(C)n1nc2c(c1NC(=O)c1ccc(Br)o1)CS(=O)C2 (configuration not stated)	bIAP act 2.6
O=C(Nc1ccc(F)cc1F)Nc1csc2ccccc12	mIAP act 2.28 (no result: bIAP inhibitor, bIAP act)
O=C(Nc1cccc(Cl)c1)NC1(C(=O)NCc2cccs2)CCCCC1	mIAP act 2.21
CCCCOc1ccc(NC(=O)C(=O)NCCCn2ccnc2)cc1	none
CCOC(=O)Cc1cnc(NC(=O)CSc2nc(C(C)C)cc(=O)[nH]2)s1	none (no result: bIAP inhibitor, bIAP act)
C#CCOCCOCCOCCNc1nc(N2CCN(C(=O)[C@H](Cc3cc4ccccc4[nH]3)n3cc([C@@H](N)C(C)CC)nn3)CC2)nc(N2CCN(C(=O)[C@H](Cc3cc4ccccc4[nH]3)n3cc([C@@H](N)CC(C)C)nn3)CC2)n1 (some centres not stated)	bIAP act 5.4
COC(=O)C1N[C@@H]([C@@H](NC(=O)COc2ccccc2)C(=O)NCc2ccsc2)SC1(C)C (some centres not stated)	none (no result: bIAP inhibitor, bIAP act)
CC(C)=CCc1c(O)ccc(C2COc3c(CC=C(C)C)c(O)cc(O)c3C2=O)c1O (configuration not stated)	none (no result: bIAP inhibitor, bIAP act)
COc1cccc(-c2nc(CS(=O)(=O)CC(=O)Nc3ccccc3C)c(C)o2)c1	none (no result: bIAP inhibitor, bIAP act)
CCOC(=O)c1ccc(NC(=S)NC2CCCC2)cc1	mIAP act 2.2
CCC(CO)N=C1CC(C)(C)CC(=O)/C1=C(/O)CCCN1C(=O)c2ccccc2C1=O (configuration not stated)	none
COc1ccc(NC(=O)Nc2ccc3c(c2)C(=O)N([C@H](C)CO)C[C@H](C)[C@@H](CN(C)S(=O)(=O)c2ccc(OC)cc2)O3)cc1	mIAP act 2.6 (no result: bIAP inhibitor, bIAP act)
CCOc1cc(CN2CCC(CO)(Cc3cccc(C(F)(F)F)c3)CC2)ccc1OC	none
C[C@H]1CN([C@@H](C)CO)C(=O)c2cc(NC(=O)NC3CCCCC3)ccc2O[C@H]1CN(C)C(=O)Nc1ccc(C(F)(F)F)cc1	mIAP act 2 (no result: bIAP inhibitor, bIAP act)
O=C(NCc1ccc(Cl)cc1Cl)C1CCN(S(=O)(=O)c2ccc3c(c2)OCCCO3)CC1	mIAP act 2.62
CCOc1ccc(NC(=O)CN2C(=O)COc3ccccc32)cc1	none (no result: bIAP inhibitor, bIAP act)
O=C(Nc1cccc(Cl)c1)C1C2CCC3C(CCC21)C3(Cl)Cl (configuration not stated)	mIAP act 2.9

Bioassay records: PubChem, Sanford-Burnham Center for Chemical Genomics
